This is an account of results in ChEMBL document CHEMBL2146363, “Allylic thiocyanates as a new class of antitubercular agents” (Bioorg Med Chem Lett, 2012).

≈ marks a conversion by molar mass, not a printed value.

The subject of assay [1] is Mycobacterium tuberculosis. Kind of assay: Antitubercular activity against Mycobacterium tuberculosis H37Rv in GAS medium after 4 days by microplate alamar blue assay. To be noted: 96 h. The class given is functional. The method in brief:
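Replicating M. tuberculosis H37Rv grown in GAS (glycerol–alanine–salts) medium. MIC determined by microplate Alamar Blue assay (MABA).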

Assay [2] relates to Mycobacterium tuberculosis. Description: Antitubercular activity against Mycobacterium tuberculosis H37Rv in 7H12 medium after 4 days by microplate alamar blue assay. The following applies: 96 h. The class given is functional. The gist of the method: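 Replicating M. tuberculosis H37Rv tested in Middlebrook 7H12 medium, which lacks glycerol and uses palmitic acid as carbon source. MIC read by microplate Alamar Blue assay (MABA).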

For assay [3], the system named is Mycobacterium tuberculosis. Kind of assay: Antitubercular activity against Mycobacterium tuberculosis H37Rv in 7H12 medium incubated for 10 days in anaerobic condition followed by incubation for 48 hrs in aerobic condition by low oxygen recovery assay. The class given is functional. The gist of the method:
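Non-replicating M. tuberculosis H37Rv tested in 7H12 medium (palmitic acid carbon source, no glycerol) under low-oxygen conditions by the low-oxygen-recovery assay (LORA), which models persistence or latency. Read-out is MIC.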

The subject of a further assay is Vero. Description: Cytotoxicity against african green monkey Vero cells after 72 hrs by MTS assay. Type of assay: cell-based. To be noted: Chlorocebus sabaeus. The method in brief:
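African green monkey kidney VERO cell line; toxicity read as half-maximal inhibitory concentration (IC50). Each reported value is the average of three individual measurements, rounded to the nearest dilution.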

A short description of assay [4]: Selectivity ratio of IC50 for african green monkey Vero cells to MIC for Mycobacterium tuberculosis H37Rv in GAS medium. The class given is functional.

In assay [1], `COC(=O)/C(=C/c1ccccc1)CSC(=N)Nc1ccccc1` displayed an MIC of 16 µM (≈ 5.22 µg/mL).

As for `COC(=O)/C(=C/c1ccc([N+](=O)[O-])cc1)CN=[N+]=[N-]`, the MIC in assay [2] was above 32 µM; in assay [1], 4 µM (≈ 1.05 µg/mL); in assay [3], 16 µM (≈ 4.2 µg/mL). In the assay on Vero, this compound came in with an IC50 above 64 µM.

With `COC(=O)/C(=C/c1ccccc1[N+](=O)[O-])CN=[N+]=[N-]`, 64 µM (≈ 16.8 µg/mL) was the least that counted as inhibitory in assay [1] (MIC).

For `COC(=O)/C(=C/C=C/c1ccccc1)CN=[N+]=[N-]`, the MIC in assay [1] came out at 64 µM (≈ 15.6 µg/mL).

`COC(=O)/C(=C/c1ccc2c(c1)OCO2)CN=[N+]=[N-]` gave an MIC in assay [1] of 64 µM (≈ 16.7 µg/mL).

The compound `COC(=O)/C(=C/c1ccc(OC)cc1)CN=[N+]=[N-]` registered an MIC in assay [1] above 128 µM.

Compound `COC(=O)/C(=C/c1ccccc1)CN=[N+]=[N-]` returned an MIC in assay [1] above 128 µM.

In assay [1], `COC(=O)/C(=C/c1ccc2ccccc2c1)CN=[N+]=[N-]` yielded an MIC above 128 µM.

Compound `COC(=O)/C(=C/c1ccc(Cl)cc1)CN=[N+]=[N-]` showed an MIC in assay [1] above 128 µM.

`COC(=O)/C(=C/c1ccccc1Cl)CN=[N+]=[N-]`: in assay [1], the MIC was above 128 µM.

Turning to `COC(=O)/C(=C/c1ccc(Cl)cc1Cl)CN=[N+]=[N-]`, the MIC in assay [1] was above 128 µM.

`COC(=O)/C(=C/c1ccc([N+](=O)[O-])cc1)CSC#N` returned a minimal inhibitory concentration (MIC) in assay [1] above 128 µM.

`COC(=O)/C(=C/c1ccccc1[N+](=O)[O-])CSC#N` showed an MIC in assay [1] of 8 µM (≈ 2.23 µg/mL).

Consider `COC(=O)/C(=C/C=C/c1ccccc1)CSC#N`, for which the MIC in assay [1] is above 128 µM.

Consider `COC(=O)/C(=C/c1ccc2c(c1)OCO2)CSC#N`, for which the minimal inhibitory concentration (MIC) in assay [1] was above 128 µM.

In assay [1], `COC(=O)/C(=C/c1ccc(OC)cc1)CSC#N` came in with an MIC of 16 µM (≈ 4.21 µg/mL).

In the case of `COC(=O)/C(=C/c1ccc(OC)c(OC)c1)CSC#N`, the MIC in assay [1] amounted to 16 µM (≈ 4.69 µg/mL).

As to `COC(=O)/C(=C/c1ccccc1)CSC#N`, the MIC in assay [1] was found to be 1 µM (≈ 0.233 µg/mL).

As to `COC(=O)/C(=C/c1ccc2ccccc2c1)CSC#N`, the MIC in assay [2] was 32 µM (≈ 9.07 µg/mL); in assay [1] it was 0.25 µM (≈ 0.0708 µg/mL); in assay [3] it was 16 µM (≈ 4.53 µg/mL). Moreover, the IC50 in the assay with Vero came to 32 µM. The Selectivity ratio in assay [4] was above 100.

For `COC(=O)/C(=C/c1ccc(C)cc1)CSC#N`, the minimal inhibitory concentration (MIC) in assay [2] amounted to 8 µM (≈ 1.98 µg/mL); in assay [1] it was 0.5 µM (≈ 0.124 µg/mL); in assay [3], 16 µM (≈ 3.96 µg/mL). The compound further yielded an IC50 in the assay with Vero of 32 µM.

With `COC(=O)/C(=C/c1ccc(Cl)cc1)CSC#N`, the MIC was 8 µM (≈ 2.14 µg/mL) in assay [2], 0.25 µM (≈ 0.0669 µg/mL) in assay [1] and 8 µM (≈ 2.14 µg/mL) in assay [3]. In the assay with Vero, half-maximal inhibition (IC50) required 16 µM.

Take `COC(=O)/C(=C/c1ccccc1Cl)CSC#N`: the MIC in assay [1] is above 128 µM.

Compound `COC(=O)/C(=C/c1ccc(Cl)cc1Cl)CSC#N` had a minimum inhibitory concentration (MIC) in assay [1] above 128 µM.

For `COC(=O)/C(=C/c1ccccc1Br)CSC#N`, the figures for the MIC in assay [2], in assay [1] and in assay [3] were 8 µM (≈ 2.5 µg/mL), 0.25 µM (≈ 0.078 µg/mL) and 4 µM (≈ 1.25 µg/mL), respectively. The compound also registered an IC50 in the assay on Vero of 32 µM. In assay [4], the Selectivity ratio is on record as above 100.

With `COC(=O)/C(=C/c1ccc(Br)cc1)CSC#N`, the MIC in assay [2] came to 16 µM (≈ 5 µg/mL); in assay [1], 0.25 µM (≈ 0.078 µg/mL); in assay [3], 16 µM (≈ 5 µg/mL). Also, in the assay on Vero, it took 32 µM to reach half-maximal inhibition (IC50). Also, the Selectivity ratio in assay [4] is on record as above 100.

As to `COC(=O)/C(=C/c1ccc(F)cc1)CSC#N`, the minimal inhibitory concentration (MIC) stood at 16 µM (≈ 4.02 µg/mL) in assay [2], 0.5 µM (≈ 0.126 µg/mL) in assay [1] and 16 µM (≈ 4.02 µg/mL) in assay [3]. 32 µM corresponded to half-maximal inhibition with Vero (IC50).

Take `COC(=O)/C(=C/c1ccc([N+](=O)[O-])cc1)CSC(=N)N`: the MIC in assay [2] worked out at 64 µM (≈ 18.9 µg/mL); in assay [1] it was 8 µM (≈ 2.36 µg/mL).

Consider `COC(=O)/C(=C/c1ccc2c(c1)OCO2)CSC(=N)N`, for which the MIC in assay [1] is above 128 µM.

With `COC(=O)/C(=C/c1ccc(OC)cc1)CSC(=N)N`, it took 32 µM (≈ 8.97 µg/mL) to inhibit growth in assay [1] (MIC).

As to `COC(=O)/C(=C/c1ccccc1)CSC(=N)N`, the lowest concentration to inhibit growth in assay [1] (MIC) was 64 µM (≈ 16 µg/mL).

The compound `COC(=O)/C(=C/c1ccccc1Cl)CSC(=N)N` returned an MIC in assay [1] above 128 µM.

`COC(=O)/C(=C/c1ccc([N+](=O)[O-])cc1)CSC(=N)Nc1ccccc1`: the MIC is above 32 µM in assay [2], 4 µM (≈ 1.49 µg/mL) in assay [1] and above 64 µM in assay [3]. In addition, the IC50 in the assay on Vero was above 64 µM.

`COC(=O)/C(=C/c1cccc([N+](=O)[O-])c1)CSC(=N)Nc1ccccc1` had an MIC in assay [1] of 16 µM (≈ 5.94 µg/mL).

`COC(=O)/C(=C/c1ccccc1[N+](=O)[O-])CSC(=N)Nc1ccccc1` yielded an MIC in assay [1] of 16 µM (≈ 5.94 µg/mL).

`COC(=O)/C(=C/c1ccc2c(c1)OCO2)CSC(=N)Nc1ccccc1`: the MIC in assay [1] is 16 µM (≈ 5.93 µg/mL).

In turn, `COC(=O)/C(=C/c1ccc(OC)cc1)CSC(=N)Nc1ccccc1` yielded an MIC in assay [1] of 16 µM (≈ 5.7 µg/mL).

In turn, `COC(=O)/C(=C/c1ccc(C)cc1)CSC(=N)Nc1ccccc1` yielded an MIC in assay [1] of 16 µM (≈ 5.45 µg/mL).

In turn, `COC(=O)/C(=C/c1ccc(Cl)cc1)CSC(=N)Nc1ccccc1` had an MIC in assay [1] of 8 µM (≈ 2.89 µg/mL).

`COC(=O)/C(=C/c1ccc(F)cc1)CSC(=N)Nc1ccccc1` yielded an MIC in assay [1] of 8 µM (≈ 2.76 µg/mL).

On to `COC(=O)/C(=C/c1ccccc1)CS/C(=N\C(C)=O)NC(C)=O`, for which inhibition of growth in assay [1] (MIC) required 32 µM (≈ 10.7 µg/mL).

In assay [1], `COC(=O)/C(=C/c1ccccc1Cl)CS/C(=N\C(C)=O)NC(C)=O` displayed an MIC of 32 µM (≈ 11.8 µg/mL).
